ChEMBL document CHEMBL1151476, “Genetic and biochemical characterization of CAD-1, a chromosomally encoded new class A penicillinase from Carnobacterium divergens” (Antimicrob Agents Chemother, 2008)
Converted amounts (≈) assume the structure as drawn. The source made the active and inactive calls. The calls are words filed in the database; no cut-off is given here.

Experiments:
Carnobacterium divergens [1] = experiment: Ratio of Kcat to Km of Carnobacterium divergens BM4489 penicillinase Cad-1 relative to benzyl-penicillin
Carnobacterium divergens [2] = experiment: Ratio of Kcat to Km of Carnobacterium divergens BM4489 penicillinase Cad-1
Carnobacterium divergens [3] = experiment: Activity of Carnobacterium divergens BM4489 penicillinase Cad-1 assessed as initial rate of hydrolysis by spectrophotometer
Carnobacterium divergens [4] = experiment: Activity of Carnobacterium divergens BM4489 penicillinase Cad-1 at 1 uM enzyme concentration assessed as initial rate of hydrolysis by spectrophotometer
Carnobacterium divergens [5] = experiment: Antimicrobial activity against Carnobacterium divergens BM4489 expressing beta-lactamase CAD1 at 3 McFarland inoculum size by E-test; assay type: functional
Carnobacterium divergens [6] = experiment: Antimicrobial activity against Carnobacterium divergens BM4490 expressing beta-lactamase CAD1 at 3 McFarland inoculum size by E-test; assay type: functional, organism-based; conditions: 3 M
Escherichia coli [7] = experiment: Antimicrobial activity against Escherichia coli BL21 (DE3) by E-test; assay type: functional
Procedure, shortened: (§1)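 MICs read by E-test strips on Mueller-Hinton agar.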

Carnobacterium divergens [8] = experiment: Antimicrobial activity against Carnobacterium divergens CIP101029 at 3 McFarland inoculum size by E-test; assay type: functional
Carnobacterium divergens [9] = experiment: Antimicrobial activity against Carnobacterium divergens CIP101029 at 0.5 McFarland inoculum size by E-test; assay type: functional
Carnobacterium divergens [10] = experiment: Antimicrobial activity against Carnobacterium divergens BM4489 expressing beta-lactamase CAD1 at 0.5 McFarland inoculum size by E-test; assay type: functional
Escherichia coli [11] = experiment: Antimicrobial activity against Escherichia coli BL21 (DE3) harboring pAT514 by E-test; assay type: functional; procedure, shortened: as §1
Carnobacterium divergens [12] = experiment: Antimicrobial activity against Carnobacterium divergens BM4490 expressing beta-lactamase CAD1 at 0.5 McFarland inoculum size by E-test; assay type: functional, organism-based
[13] = Inhibition of Carnobacterium divergens BM4489 penicillinase Cad-1
Procedure, shortened: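 CAD-1 carried a C-terminal His6 tag and was expressed in E. coli BL21-CodonPlus(DE3)-RIPL from pAT514. It was purified by Ni affinity and Superdex 75 gel filtration. Enzyme was preincubated with varied inhibitor for 30 min at 25°C in 100 mM sodium phosphate pH 7.0, then 100 µM nitrocefin was added. Initial hydrolysis rates were followed spectrophotometrically. IC50 is the inhibitor concentration halving the rate.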

[14] = Ratio of IC50 for beta-lactamase TEM-1 over IC50 for Carnobacterium divergens BM4489 penicillinase Cad-1

In the case of `CC1(C)S[C@@H]2[C@H](NC(=O)C(C(=O)O)c3ccccc3)C(=O)N2[C@H]1C(=O)O` (some centres undefined), the kcat/Km (Carnobacterium divergens [1]) is reported as 0.4, the kcat/Km (Carnobacterium divergens [2]) is reported as 24000 M⁻¹ s⁻¹ and the Km (Carnobacterium divergens [3]) is reported as 245 µM. It also gave a kcat (Carnobacterium divergens [3]) of 6 s⁻¹.
For `CO/N=C(\C(=O)N[C@@H]1C(=O)N2C(C(=O)O)=C(COC(N)=O)CS[C@H]12)c1ccco1`, the Activity (Carnobacterium divergens [4]) was “inactive”.
In the case of `CO/N=C(\C(=O)N[C@@H]1C(=O)N2C(C(=O)[O-])=C(C[N+]3(C)CCCC3)CS[C@H]12)c1csc(N)n1`, the Activity (Carnobacterium divergens [4]) is reported as “inactive”.
With `CO[C@@]1(NC(=O)Cc2cccs2)C(=O)N2C(C(=O)O)=C(COC(N)=O)CS[C@@H]21` the Activity (Carnobacterium divergens [4]) was “inactive”.
Compound `O=C(Cc1cccs1)N[C@@H]1C(=O)N2C(C(=O)[O-])=C(C[n+]3ccccc3)CS[C@H]12` has a kcat/Km (Carnobacterium divergens [1]) of 0.3, a kcat/Km (Carnobacterium divergens [2]) of 22000 M⁻¹ s⁻¹ and a Km (Carnobacterium divergens [3]) of 26 µM. The kcat (Carnobacterium divergens [3]) was 0.56 s⁻¹.
With `CC1(C)S[C@@H]2[C@H](NC(=O)[C@H](N)c3ccc(O)cc3)C(=O)N2[C@H]1C(=O)O` [AMOXICILLIN] the MIC (Carnobacterium divergens [5]) was 16 µg/mL (≈ 43.8 µM), the MIC (Carnobacterium divergens [6]) was “Active” and the MIC (Escherichia coli [7]) was 1.5 µg/mL (≈ 4.1 µM). The MIC (Carnobacterium divergens [8]) was 2 µg/mL (≈ 5.47 µM), the MIC (Carnobacterium divergens [9]) was 0.75 µg/mL (≈ 2.05 µM) and the MIC (Carnobacterium divergens [10]) was 4 µg/mL (≈ 10.9 µM). For the same compound, the MIC (Escherichia coli [11]) was > 256 µg/mL and the MIC (Carnobacterium divergens [12]) was “Active”.
In the case of `CC1(C)S[C@@H]2[C@H](NC(=O)[C@H](N)c3ccccc3)C(=O)N2[C@H]1C(=O)O` [AMPICILLIN], the MIC (Carnobacterium divergens [5]) is reported as 24 µg/mL (≈ 68.7 µM), the kcat/Km (Carnobacterium divergens [1]) is reported as 48 and the MIC (Carnobacterium divergens [6]) is reported as “Active”. For the same compound, the MIC (Escherichia coli [7]) was 0.75 µg/mL (≈ 2.15 µM), the MIC (Carnobacterium divergens [8]) was 2 µg/mL (≈ 5.72 µM) and the MIC (Carnobacterium divergens [9]) was 1.5 µg/mL (≈ 4.29 µM). The MIC (Carnobacterium divergens [10]) was 3 µg/mL (≈ 8.59 µM), the kcat/Km (Carnobacterium divergens [2]) was 3.19e+06 M⁻¹ s⁻¹ and the MIC (Escherichia coli [11]) was > 256 µg/mL. The MIC (Carnobacterium divergens [12]) was “Active”, the Km (Carnobacterium divergens [3]) was 48 µM and the kcat (Carnobacterium divergens [3]) was 153 s⁻¹.
With `C[C@H]1[C@H](NC(=O)/C(=N\OC(C)(C)C(=O)O)c2csc(N)n2)C(=O)N1S(=O)(=O)O` [AZTREONAM] the MIC (Carnobacterium divergens [5]) was > 256 µg/mL, the MIC (Carnobacterium divergens [6]) was “Active” and the Activity (Carnobacterium divergens [4]) was “Active”. For the same compound, the MIC (Escherichia coli [7]) was < 0.016 µg/mL, the MIC (Carnobacterium divergens [8]) was > 256 µg/mL and the MIC (Carnobacterium divergens [9]) was > 256 µg/mL. For the same compound, the MIC (Carnobacterium divergens [10]) was > 256 µg/mL, the MIC (Escherichia coli [11]) was < 0.016 µg/mL and the MIC (Carnobacterium divergens [12]) was “Active”.
In the case of `CO/N=C(\C(=O)N[C@@H]1C(=O)N2C(C(=O)O)=C(COC(C)=O)CS[C@H]12)c1csc(N)n1` [CEFOTAXIME], the MIC (Carnobacterium divergens [5]) is reported as > 256 µg/mL, the MIC (Carnobacterium divergens [6]) is reported as “Active” and the Activity (Carnobacterium divergens [4]) is reported as “inactive”. For the same compound, the MIC (Escherichia coli [7]) was < 0.016 µg/mL, the MIC (Carnobacterium divergens [8]) was > 256 µg/mL and the MIC (Carnobacterium divergens [9]) was > 256 µg/mL. For the same compound, the MIC (Carnobacterium divergens [10]) was > 256 µg/mL and the MIC (Carnobacterium divergens [12]) was “Active”.
In the case of `CC(C)(O/N=C(\C(=O)N[C@@H]1C(=O)N2C(C(=O)[O-])=C(C[n+]3ccccc3)CS[C@H]12)c1csc(N)n1)C(=O)O` [CEFTAZIDIME], the MIC (Carnobacterium divergens [5]) is reported as > 256 µg/mL, the MIC (Carnobacterium divergens [6]) is reported as “Active” and the Activity (Carnobacterium divergens [4]) is reported as “inactive”. The MIC (Escherichia coli [7]) was 0.064 µg/mL (≈ 0.117 µM), the MIC (Carnobacterium divergens [8]) was > 256 µg/mL and the MIC (Carnobacterium divergens [9]) was > 256 µg/mL. The MIC (Carnobacterium divergens [10]) was > 256 µg/mL, the MIC (Escherichia coli [11]) was 0.047 µg/mL (≈ 0.086 µM) and the MIC (Carnobacterium divergens [12]) was “Active”.
`O=C(O)[C@H]1/C(=C/CO)O[C@@H]2CC(=O)N21` [CLAVULANIC ACID] gave an IC50 [13] of 4.7 µM and a Ratio IC50 [14] of 60.
In the case of `C[C@@H](O)[C@H]1C(=O)N2C(C(=O)O)=C(SCCNC=N)C[C@H]12` [IMIPENEM ANHYDROUS], the MIC (Carnobacterium divergens [5]) is reported as 0.19 µg/mL (≈ 0.635 µM), the MIC (Carnobacterium divergens [6]) is reported as “Active” and the MIC (Escherichia coli [7]) is reported as 0.25 µg/mL (≈ 0.835 µM). The MIC (Carnobacterium divergens [8]) was 0.19 µg/mL (≈ 0.635 µM), the MIC (Carnobacterium divergens [9]) was 0.19 µg/mL (≈ 0.635 µM) and the MIC (Carnobacterium divergens [10]) was 0.19 µg/mL (≈ 0.635 µM). For the same compound, the MIC (Escherichia coli [11]) was 0.19 µg/mL (≈ 0.635 µM) and the MIC (Carnobacterium divergens [12]) was “Active”.
With `Cc1onc(-c2ccccc2)c1C(=O)N[C@@H]1C(=O)N2[C@@H]1SC(C)(C)[C@@H]2C(=O)O` [OXACILLIN] the MIC (Carnobacterium divergens [5]) was 24 µg/mL (≈ 59.8 µM), the kcat/Km (Carnobacterium divergens [1]) was 45 and the MIC (Carnobacterium divergens [6]) was “Active”. The MIC (Carnobacterium divergens [8]) was 24 µg/mL (≈ 59.8 µM), the MIC (Carnobacterium divergens [9]) was 16 µg/mL (≈ 39.9 µM) and the MIC (Carnobacterium divergens [10]) was 24 µg/mL (≈ 59.8 µM). For the same compound, the kcat/Km (Carnobacterium divergens [2]) was 2.95e+06 M⁻¹ s⁻¹, the MIC (Carnobacterium divergens [12]) was “Active” and the Km (Carnobacterium divergens [3]) was 21 µM. For the same compound, the kcat (Carnobacterium divergens [3]) was 62 s⁻¹.
In the case of `CC1(C)S[C@@H]2[C@H](NC(=O)Cc3ccccc3)C(=O)N2[C@H]1C(=O)O` [PENICILLIN G], the MIC (Carnobacterium divergens [5]) is reported as 96 µg/mL (≈ 287 µM), the MIC (Carnobacterium divergens [6]) is reported as “Active” and the MIC (Escherichia coli [7]) is reported as 4 µg/mL (≈ 12 µM). The MIC (Carnobacterium divergens [8]) was 6 µg/mL (≈ 17.9 µM), the MIC (Carnobacterium divergens [9]) was 3 µg/mL (≈ 8.97 µM) and the MIC (Carnobacterium divergens [10]) was 12 µg/mL (≈ 35.9 µM). The kcat/Km (Carnobacterium divergens [2]) was 6.6e+06 M⁻¹ s⁻¹, the MIC (Escherichia coli [11]) was > 256 µg/mL and the MIC (Carnobacterium divergens [12]) was “Active”. It also gave a Km (Carnobacterium divergens [3]) of 27 µM and a kcat (Carnobacterium divergens [3]) of 178 s⁻¹.
With `CCN1CCN(C(=O)N[C@@H](C(=O)N[C@@H]2C(=O)N3[C@@H]2SC(C)(C)[C@@H]3C(=O)O)c2ccccc2)C(=O)C1=O` [PIPERACILLIN] the MIC (Carnobacterium divergens [5]) was 128 µg/mL (≈ 247 µM), the kcat/Km (Carnobacterium divergens [1]) was 14 and the MIC (Carnobacterium divergens [6]) was “Active”. For the same compound, the MIC (Escherichia coli [7]) was 0.38 µg/mL (≈ 0.734 µM), the MIC (Carnobacterium divergens [8]) was 32 µg/mL (≈ 61.8 µM) and the MIC (Carnobacterium divergens [9]) was 12 µg/mL (≈ 23.2 µM). The MIC (Carnobacterium divergens [10]) was 64 µg/mL (≈ 124 µM), the kcat/Km (Carnobacterium divergens [2]) was 914000 M⁻¹ s⁻¹ and the MIC (Escherichia coli [11]) was > 256 µg/mL. For the same compound, the MIC (Carnobacterium divergens [12]) was “Active”, the Km (Carnobacterium divergens [3]) was 70 µM and the kcat (Carnobacterium divergens [3]) was 64 s⁻¹.
Work on `CC1(C)[C@H](C(=O)O)N2C(=O)C[C@H]2S1(=O)=O` [SULBACTAM] yielded an IC50 [13] of 43.5 µM.
Work on `C[C@]1(Cn2ccnn2)[C@H](C(=O)O)N2C(=O)C[C@H]2S1(=O)=O` [TAZOBACTAM] yielded an IC50 [13] of 0.27 µM.
For `CC1(C)S[C@@H]2[C@H](NC(=O)[C@H](C(=O)O)c3ccsc3)C(=O)N2[C@H]1C(=O)O` [TICARCILLIN], the MIC (Carnobacterium divergens [5]) was 128 µg/mL (≈ 333 µM), the kcat/Km (Carnobacterium divergens [1]) was 5 and the MIC (Carnobacterium divergens [6]) was “Active”. The MIC (Escherichia coli [7]) was 0.75 µg/mL (≈ 1.95 µM), the MIC (Carnobacterium divergens [8]) was 24 µg/mL (≈ 62.4 µM) and the MIC (Carnobacterium divergens [9]) was 24 µg/mL (≈ 62.4 µM). For the same compound, the MIC (Carnobacterium divergens [10]) was 32 µg/mL (≈ 83.2 µM), the kcat/Km (Carnobacterium divergens [2]) was 330000 M⁻¹ s⁻¹ and the MIC (Escherichia coli [11]) was > 256 µg/mL. The MIC (Carnobacterium divergens [12]) was “Active”, the Km (Carnobacterium divergens [3]) was 106 µM and the kcat (Carnobacterium divergens [3]) was 35 s⁻¹.
